The source made the active and inactive calls. No cut-off for these calls is given here.
Tests used:
HL-60 [1] = assay: Cytotoxicity against human HL60 cells at 20 uM after 72 hrs by MTT assay; assay type: functional, cell-based
NCI-H460 = assay: Cytotoxicity against human NCI-H460 cells; assay type: functional; conditions: read-out: LC50 (the source's name)
SF-295 = assay: Cytotoxicity against human SF295 cells; assay type: functional; conditions: read-out: LC50 (the source's name)
OVCAR-8 = assay: Cytotoxicity against human OVCAR8 cells; assay type: functional; conditions: read-out: LC50 (the source's name)
MKN-28 = assay: Cytotoxicity against human MKN28 cells; assay type: functional; conditions: read-out: LC50 (the source's name)
PC-3 = assay: Cytotoxicity against human PC3 cells; assay type: functional; conditions: read-out: LC50 (the source's name)
HL-60 [2] = assay: Cytotoxicity against human HL60 cells after 72 hrs by MTT assay; assay type: functional, cell-based; conditions: HL-60, 72 h
Summary of the method: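 HL-60 cells (JCRB 0085) grown in RPMI 1640 with heat-inactivated 10% FBS, L-glutamine, penicillin and streptomycin. Seeded at 4 × 10^4 cells/mL, preincubated 24 h at 37 °C in 5% CO2. Samples added in EtOH-H2O (1:1) to final 0.1-50 µg/mL, with vehicle controls, then incubated 72 h. MTT added for 4 h, formazan dissolved in DMSO, A550 read. Done in triplicate; IC50 is the 50% drop in viable cells.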

U-251 = assay: Cytotoxicity against human U251 cells; assay type: functional; conditions: read-out: LC50 (the source's name)
OVCAR-3 = assay: Cytotoxicity against human OVCAR-3 cells; assay type: functional; conditions: read-out: LC50 (the source's name)
[3] = Cytotoxicity against human BSY1 cells; assay type: functional; conditions: BSY-1, read-out: LC50 (the source's name)

C[C@@H]1O[C@@H](OC[C@H]2O[C@@H](O[C@H]3[C@H](O)[C@@H](O)[C@H](O[C@@H]4CO[C@@H](O[C@@H]5[C@@H](O)[C@H](C)O[C@@H](O[C@H]6[C@H](O[C@H]7CC[C@]8(C)[C@H]9CC=C%10[C@@H]%11CC(C)(C)CC[C@]%11(C(=O)O[C@@H]%11O[C@H](CO[C@@H]%12O[C@H](CO)[C@@H](O[C@@H]%13O[C@@H](C)[C@H](O)[C@@H](O)[C@H]%13O)[C@H](O)[C@H]%12O)[C@@H](O)[C@H](O)[C@H]%11O)CC[C@@]%10(C)[C@]9(C)CC[C@H]8C7(C)C)OC[C@H](O)[C@@H]6O)[C@@H]5O)[C@H](O)[C@@H]4O)O[C@@H]3CO)[C@H](O)[C@@H](O)[C@@H]2O)[C@H](O)[C@H](O)[C@H]1O
Activity (HL-60 [1]): inactive

C[C@@H]1O[C@@H](OC[C@H]2O[C@@H](O[C@H]3[C@H](O)[C@@H](O)[C@H](O[C@@H]4CO[C@@H](O[C@@H]5[C@@H](O)[C@H](C)O[C@@H](O[C@H]6[C@H](O[C@H]7CC[C@]8(C)[C@H]9CC=C%10[C@@H]%11CC(C)(C)CC[C@]%11(C(=O)O)CC[C@@]%10(C)[C@]9(C)CC[C@H]8C7(C)C)OC[C@H](O)[C@@H]6O)[C@@H]5O)[C@H](O)[C@@H]4O)O[C@@H]3CO)[C@H](O)[C@@H](O)[C@@H]2O)[C@H](O)[C@H](O)[C@H]1O
CC50 (NCI-H460): 40 µM | CC50 (SF-295): 6 µM | CC50 (OVCAR-8): 71 µM | CC50 (MKN-28): 30 µM | CC50 (PC-3): 6 µM | IC50 (HL-60 [2]): 2.8 µM | CC50 (U-251): 6.3 µM | CC50 (OVCAR-3): 47 µM | CC50 [3]: 5.9 µM

C[C@@H]1O[C@@H](O[C@H]2[C@H](O[C@H]3CC[C@]4(C)[C@H]5CC=C6[C@@H]7CC(C)(C)CC[C@]7(C(=O)O)CC[C@@]6(C)[C@]5(C)CC[C@H]4C3(C)C)OC[C@H](O)[C@@H]2O)[C@H](O)[C@H](O[C@@H]2OC[C@@H](O)[C@@H](O)[C@H]2O)[C@H]1O
IC50 (HL-60 [2]): 2.3 µM
